Values after ≈ are worked out from the molar mass of the structure shown.
Key:
[1] = molecular target: T1, Inhibitor of nuclear factor kappa-B kinase subunit alpha (Homo sapiens, UniProt O15111); experiment: Inhibition of IKK1 (unknown origin)
T1 sequence (O15111 whole entry): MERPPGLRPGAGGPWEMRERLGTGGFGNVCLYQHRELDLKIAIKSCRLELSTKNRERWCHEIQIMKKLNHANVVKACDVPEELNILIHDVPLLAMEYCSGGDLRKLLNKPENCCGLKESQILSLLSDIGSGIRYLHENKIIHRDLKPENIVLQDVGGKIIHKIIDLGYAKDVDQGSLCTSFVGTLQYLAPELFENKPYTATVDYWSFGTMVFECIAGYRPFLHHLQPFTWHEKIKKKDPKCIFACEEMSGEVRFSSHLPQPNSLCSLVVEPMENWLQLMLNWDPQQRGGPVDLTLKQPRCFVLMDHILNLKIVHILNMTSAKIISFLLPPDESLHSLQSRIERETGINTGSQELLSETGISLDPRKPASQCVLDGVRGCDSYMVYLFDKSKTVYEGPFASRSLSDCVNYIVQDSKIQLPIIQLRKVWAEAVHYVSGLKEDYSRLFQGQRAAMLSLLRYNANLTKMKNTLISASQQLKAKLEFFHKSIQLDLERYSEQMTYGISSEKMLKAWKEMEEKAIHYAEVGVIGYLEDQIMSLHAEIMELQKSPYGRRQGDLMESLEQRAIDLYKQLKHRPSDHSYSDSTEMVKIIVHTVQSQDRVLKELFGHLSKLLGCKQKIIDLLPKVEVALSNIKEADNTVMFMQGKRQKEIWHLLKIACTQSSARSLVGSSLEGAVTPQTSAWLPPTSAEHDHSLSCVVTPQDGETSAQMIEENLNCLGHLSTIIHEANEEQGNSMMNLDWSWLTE

[2] = molecular target: Mitogen-activated protein kinase 8 (Homo sapiens, UniProt P45983); experiment: Inhibition of JNK1 (unknown origin)
Sequence of Mitogen-activated protein kinase 8 (P45983 whole entry): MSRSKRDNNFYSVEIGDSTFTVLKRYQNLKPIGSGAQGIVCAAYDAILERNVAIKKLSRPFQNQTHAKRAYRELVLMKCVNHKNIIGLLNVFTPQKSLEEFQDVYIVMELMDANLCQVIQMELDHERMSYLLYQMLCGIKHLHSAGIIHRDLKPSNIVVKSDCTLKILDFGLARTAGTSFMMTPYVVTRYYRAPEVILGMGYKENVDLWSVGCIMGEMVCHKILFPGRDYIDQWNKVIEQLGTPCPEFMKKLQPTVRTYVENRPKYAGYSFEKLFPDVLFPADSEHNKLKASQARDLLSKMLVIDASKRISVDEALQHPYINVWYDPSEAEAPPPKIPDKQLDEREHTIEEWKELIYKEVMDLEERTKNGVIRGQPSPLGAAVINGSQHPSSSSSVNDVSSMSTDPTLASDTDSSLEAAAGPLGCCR

[3] = Cmax in CD rat at 30 mg/kg, po; assay type: ADME, organism-based; set-up: dose 30 mg/kg, route oral; details: in vivo
[4] = Solubility of the compound in pH 7.4 phosphate buffer saline after 1 hr by chemiluminescence nitrogen detection method; assay type: physicochemical; details: phosphate buffered saline
In short: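 Kinetic solubility: 10 mM DMSO stock diluted 1:20 into 10 mM phosphate-buffered saline pH 7.4, equilibrated 1 h at RT, filtered, and filtrate quantified by calibrated flow-injection chemiluminescent nitrogen detection.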

[5] = Ratio of drug level in brain to plasma in CD rat at 30 mg/kg, po; assay type: ADME, organism-based; details: read-out: BPR
[6] = molecular target: Calcium/calmodulin-dependent protein kinase kinase 2 (Mus musculus, UniProt Q8C078); experiment: Inhibition of CAMKK2 in mouse N39 cells assessed as decrease in AMPKalpha phosphorylation at T172 preincubated for 80 mins followed by […] addition by ELISA; assay type: cell-based
Sequence of Calcium/calmodulin-dependent protein kinase kinase 2 (Mus musculus, UniProt Q8C078) (Q8C078 whole entry): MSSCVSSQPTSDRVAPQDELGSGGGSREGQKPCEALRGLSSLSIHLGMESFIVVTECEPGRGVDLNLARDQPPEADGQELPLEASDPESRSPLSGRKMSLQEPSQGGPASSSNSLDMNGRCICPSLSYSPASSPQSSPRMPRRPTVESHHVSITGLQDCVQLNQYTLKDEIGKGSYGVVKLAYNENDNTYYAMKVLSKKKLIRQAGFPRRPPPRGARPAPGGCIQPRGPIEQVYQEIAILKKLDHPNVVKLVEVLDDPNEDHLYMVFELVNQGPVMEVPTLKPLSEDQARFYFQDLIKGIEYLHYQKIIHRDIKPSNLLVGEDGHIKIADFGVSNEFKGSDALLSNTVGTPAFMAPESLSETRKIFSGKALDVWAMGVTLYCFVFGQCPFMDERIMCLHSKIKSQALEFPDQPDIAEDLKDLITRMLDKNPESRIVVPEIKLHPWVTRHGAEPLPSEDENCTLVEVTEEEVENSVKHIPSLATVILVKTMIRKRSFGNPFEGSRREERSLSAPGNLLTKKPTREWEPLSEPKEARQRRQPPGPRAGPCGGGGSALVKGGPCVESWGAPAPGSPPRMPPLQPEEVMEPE
In short: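 Mouse N39 cells seeded ~1000 cells/well, cultured overnight at 37°C, 5% CO2, then exposed to compound in DMSO for 80 min before ionomycin stimulation ([…] as added). Cells were lysed in extraction buffer for 30 min on ice, then diluted into ice-cold lysis buffer containing protease and phosphatase inhibitors for MSD read-out.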

Insulin receptor = Insulin receptor (Homo sapiens, UniProt P06213); experiment: Inhibition of INSR (unknown origin)
Sequence of Insulin receptor (P06213 28-758 limits assumed): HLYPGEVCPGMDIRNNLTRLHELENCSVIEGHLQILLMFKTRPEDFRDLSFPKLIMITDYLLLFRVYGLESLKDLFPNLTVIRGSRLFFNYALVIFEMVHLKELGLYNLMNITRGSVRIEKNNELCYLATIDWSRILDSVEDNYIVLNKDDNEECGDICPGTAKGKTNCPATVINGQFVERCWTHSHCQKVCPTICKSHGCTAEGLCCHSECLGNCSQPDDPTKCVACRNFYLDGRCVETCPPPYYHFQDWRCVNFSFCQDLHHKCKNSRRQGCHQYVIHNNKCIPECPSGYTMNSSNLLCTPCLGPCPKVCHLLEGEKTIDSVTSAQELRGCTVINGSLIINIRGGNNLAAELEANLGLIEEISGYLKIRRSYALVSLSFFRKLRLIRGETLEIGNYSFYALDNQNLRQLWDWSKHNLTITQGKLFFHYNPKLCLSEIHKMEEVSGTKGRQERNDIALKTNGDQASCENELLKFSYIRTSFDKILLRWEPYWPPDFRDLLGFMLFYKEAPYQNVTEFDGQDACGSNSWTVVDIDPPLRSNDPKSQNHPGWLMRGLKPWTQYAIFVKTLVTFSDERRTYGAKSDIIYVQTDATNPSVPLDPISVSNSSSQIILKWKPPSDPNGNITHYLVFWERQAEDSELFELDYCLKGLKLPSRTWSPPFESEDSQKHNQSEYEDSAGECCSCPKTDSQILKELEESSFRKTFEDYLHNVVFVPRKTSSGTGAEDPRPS
Sequence of Insulin receptor (P06213 763-1382 limits assumed): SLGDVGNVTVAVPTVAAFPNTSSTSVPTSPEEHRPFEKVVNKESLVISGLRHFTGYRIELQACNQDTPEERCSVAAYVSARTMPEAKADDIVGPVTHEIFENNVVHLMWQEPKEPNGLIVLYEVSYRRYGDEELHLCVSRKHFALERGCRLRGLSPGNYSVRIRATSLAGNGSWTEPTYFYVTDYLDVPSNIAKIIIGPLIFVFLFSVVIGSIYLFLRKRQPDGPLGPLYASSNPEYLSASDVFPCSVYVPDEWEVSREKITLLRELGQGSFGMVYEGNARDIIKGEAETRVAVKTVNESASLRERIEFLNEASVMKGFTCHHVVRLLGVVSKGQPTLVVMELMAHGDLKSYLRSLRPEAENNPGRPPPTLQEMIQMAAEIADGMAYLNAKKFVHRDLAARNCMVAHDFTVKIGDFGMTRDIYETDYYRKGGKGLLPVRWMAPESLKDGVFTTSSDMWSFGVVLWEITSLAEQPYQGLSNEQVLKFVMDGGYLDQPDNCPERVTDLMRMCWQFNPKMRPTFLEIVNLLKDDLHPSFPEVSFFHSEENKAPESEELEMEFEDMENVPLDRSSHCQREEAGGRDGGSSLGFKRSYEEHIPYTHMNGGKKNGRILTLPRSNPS

[7] = molecular target: Calcium/calmodulin-dependent protein kinase kinase 2 (Homo sapiens, UniProt Q96RR4); experiment: Inhibition of full-length human GST-tagged CAMKK2 using 5FAM-AKPKGNKDYHLQTCCGSLAYRRR-amide as substrate preincubated for 30 mins followed by substrate addition measured after 120 mins by fluorescence polarization assay
Sequence of Calcium/calmodulin-dependent protein kinase kinase 2 (Homo sapiens, UniProt Q96RR4) (Q96RR4 whole entry): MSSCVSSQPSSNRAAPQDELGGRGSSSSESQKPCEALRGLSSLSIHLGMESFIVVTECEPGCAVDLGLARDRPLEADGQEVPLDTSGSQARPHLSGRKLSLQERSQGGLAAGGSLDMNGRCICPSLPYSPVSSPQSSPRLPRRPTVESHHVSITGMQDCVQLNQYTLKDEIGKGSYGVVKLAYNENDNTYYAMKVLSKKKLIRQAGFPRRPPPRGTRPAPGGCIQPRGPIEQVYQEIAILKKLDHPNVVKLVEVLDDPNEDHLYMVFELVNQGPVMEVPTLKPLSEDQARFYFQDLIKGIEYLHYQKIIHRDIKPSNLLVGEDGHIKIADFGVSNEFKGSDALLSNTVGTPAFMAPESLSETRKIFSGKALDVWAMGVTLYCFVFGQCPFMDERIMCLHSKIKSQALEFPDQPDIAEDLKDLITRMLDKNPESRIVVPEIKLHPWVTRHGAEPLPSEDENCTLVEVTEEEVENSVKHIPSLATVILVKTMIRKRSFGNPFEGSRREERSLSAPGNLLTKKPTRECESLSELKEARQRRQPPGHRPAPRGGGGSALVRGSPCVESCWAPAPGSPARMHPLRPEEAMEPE

[8] = Ratio of drug level in brain to plasma in CD rat at 10 mg/kg, po; assay type: ADME, organism-based; details: read-out: BPR
[9] = Cmax in CD rat at 10 mg/kg, po; assay type: ADME, organism-based; set-up: dose 10 mg/kg, route oral; details: in vivo
Aurora kinase A = molecular target: T2, Aurora kinase A (Homo sapiens, UniProt O14965); experiment: Inhibition of aurora A (unknown origin)
T2 sequence (O14965 whole entry): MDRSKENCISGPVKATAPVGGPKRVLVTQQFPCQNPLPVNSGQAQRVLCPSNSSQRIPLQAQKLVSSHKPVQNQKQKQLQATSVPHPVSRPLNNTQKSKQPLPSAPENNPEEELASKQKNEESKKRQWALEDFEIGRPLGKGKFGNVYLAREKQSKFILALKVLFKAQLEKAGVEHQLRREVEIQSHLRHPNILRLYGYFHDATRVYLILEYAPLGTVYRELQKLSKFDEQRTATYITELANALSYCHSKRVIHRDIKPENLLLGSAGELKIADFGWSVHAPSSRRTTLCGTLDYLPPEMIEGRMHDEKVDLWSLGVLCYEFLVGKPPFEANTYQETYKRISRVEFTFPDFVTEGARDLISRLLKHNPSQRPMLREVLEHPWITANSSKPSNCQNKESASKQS

[10] = molecular target: T3, Discoidin domain-containing receptor 2 (Homo sapiens, UniProt Q16832); experiment: Inhibition of DDR2 (unknown origin)
T3 sequence (Q16832 whole entry): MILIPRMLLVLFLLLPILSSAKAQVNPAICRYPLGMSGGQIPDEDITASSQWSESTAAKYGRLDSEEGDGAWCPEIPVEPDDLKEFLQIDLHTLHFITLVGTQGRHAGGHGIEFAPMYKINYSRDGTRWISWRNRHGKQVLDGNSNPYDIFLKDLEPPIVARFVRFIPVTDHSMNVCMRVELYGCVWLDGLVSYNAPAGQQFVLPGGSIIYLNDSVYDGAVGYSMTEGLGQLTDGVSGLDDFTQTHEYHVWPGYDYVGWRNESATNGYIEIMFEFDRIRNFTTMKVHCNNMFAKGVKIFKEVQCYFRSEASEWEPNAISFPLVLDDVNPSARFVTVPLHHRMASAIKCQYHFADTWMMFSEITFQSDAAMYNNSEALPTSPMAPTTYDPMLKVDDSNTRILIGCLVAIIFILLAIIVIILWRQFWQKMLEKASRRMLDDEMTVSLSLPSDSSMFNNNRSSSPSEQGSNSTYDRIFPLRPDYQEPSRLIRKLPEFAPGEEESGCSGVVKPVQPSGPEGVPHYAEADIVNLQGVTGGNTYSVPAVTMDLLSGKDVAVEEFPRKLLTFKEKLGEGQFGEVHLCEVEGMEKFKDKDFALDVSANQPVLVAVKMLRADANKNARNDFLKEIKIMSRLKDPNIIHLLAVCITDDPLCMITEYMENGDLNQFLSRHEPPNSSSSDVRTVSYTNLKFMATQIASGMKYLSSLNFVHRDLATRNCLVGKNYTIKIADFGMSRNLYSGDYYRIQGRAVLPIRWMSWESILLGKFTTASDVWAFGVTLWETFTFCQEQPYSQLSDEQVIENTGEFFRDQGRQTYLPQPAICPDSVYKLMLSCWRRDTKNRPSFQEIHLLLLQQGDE

[11] = molecular target: Phosphatidylinositol 4,5-bisphosphate 3-kinase catalytic subunit gamma isoform (Homo sapiens, UniProt P48736); experiment: Inhibition of PI3Kgamma (unknown origin)
Sequence of Phosphatidylinositol 4,5-bisphosphate 3-kinase catalytic subunit gamma isoform (P48736 whole entry, canonical isoform): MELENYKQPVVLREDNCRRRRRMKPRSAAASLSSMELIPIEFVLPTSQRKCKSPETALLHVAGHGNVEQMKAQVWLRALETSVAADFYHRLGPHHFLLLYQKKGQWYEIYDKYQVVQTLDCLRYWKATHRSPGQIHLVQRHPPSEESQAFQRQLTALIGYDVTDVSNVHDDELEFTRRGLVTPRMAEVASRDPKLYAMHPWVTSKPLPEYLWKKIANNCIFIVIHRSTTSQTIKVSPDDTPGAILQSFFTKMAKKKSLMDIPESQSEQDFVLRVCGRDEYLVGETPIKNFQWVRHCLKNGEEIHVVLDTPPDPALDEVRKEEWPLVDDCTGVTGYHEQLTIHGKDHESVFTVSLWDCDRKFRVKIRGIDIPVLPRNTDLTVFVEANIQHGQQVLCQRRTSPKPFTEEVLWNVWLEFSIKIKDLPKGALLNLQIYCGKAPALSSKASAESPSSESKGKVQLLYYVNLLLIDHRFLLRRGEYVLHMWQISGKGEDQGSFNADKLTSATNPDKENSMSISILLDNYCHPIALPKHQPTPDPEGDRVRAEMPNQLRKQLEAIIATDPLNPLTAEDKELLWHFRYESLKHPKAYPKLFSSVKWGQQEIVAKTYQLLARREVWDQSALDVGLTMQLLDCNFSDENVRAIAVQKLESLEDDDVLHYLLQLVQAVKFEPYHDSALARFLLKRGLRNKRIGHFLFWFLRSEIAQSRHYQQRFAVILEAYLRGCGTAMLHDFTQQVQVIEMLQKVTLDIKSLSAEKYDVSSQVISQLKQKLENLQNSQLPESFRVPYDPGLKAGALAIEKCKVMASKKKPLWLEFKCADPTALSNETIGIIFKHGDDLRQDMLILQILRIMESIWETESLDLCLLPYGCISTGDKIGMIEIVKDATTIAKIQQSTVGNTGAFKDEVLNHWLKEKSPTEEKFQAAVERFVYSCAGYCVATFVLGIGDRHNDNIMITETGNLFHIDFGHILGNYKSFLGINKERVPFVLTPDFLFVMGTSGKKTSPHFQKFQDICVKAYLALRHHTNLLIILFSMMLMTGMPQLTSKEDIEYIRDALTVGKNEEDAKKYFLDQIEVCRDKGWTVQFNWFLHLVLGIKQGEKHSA

[12] = molecular target: Glycogen synthase kinase-3 beta (Homo sapiens, UniProt P49841); experiment: Inhibition of GSK3beta (unknown origin)
Sequence of Glycogen synthase kinase-3 beta (P49841 whole entry): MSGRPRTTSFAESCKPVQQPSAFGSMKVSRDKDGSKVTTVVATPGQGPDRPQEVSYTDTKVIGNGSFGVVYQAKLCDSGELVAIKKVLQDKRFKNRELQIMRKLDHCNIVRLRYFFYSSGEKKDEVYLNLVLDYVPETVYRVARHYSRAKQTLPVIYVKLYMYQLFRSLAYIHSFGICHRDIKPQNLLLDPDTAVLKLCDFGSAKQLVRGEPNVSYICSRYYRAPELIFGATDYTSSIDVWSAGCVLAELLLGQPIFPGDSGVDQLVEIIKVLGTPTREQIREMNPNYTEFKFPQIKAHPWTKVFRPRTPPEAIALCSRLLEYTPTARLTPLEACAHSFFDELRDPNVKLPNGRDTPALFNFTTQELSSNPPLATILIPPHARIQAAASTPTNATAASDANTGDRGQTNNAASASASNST

Rattus norvegicus [13] = experiment: Reduction of food intake in Sprague-Dawley rat at 30 mg/kg, po administered 1 hr measured for 4 hrs; assay type: ADME, organism-based; details: in vivo
Rattus norvegicus [14] = experiment: Inhibition of ghrelin-induced food intake in Sprague-Dawley rat at 30 mg/kg, po administered 1 hr followed by ghrelin addition measured for 4 hrs relative to control; assay type: functional

Structure (SMILES): Cc1cc(OCCN2CCOCC2)ccc1-c1cc2c(-c3ccc(C(N)=O)c(C(C)C)c3)ccnc2[nH]1
- IC50 [1]: 2.51 µM
- IC50 [2]: 2 µM
- Cmax [3]: 374 ng/mL
- solubility at 1 h [4]: 4 µM (≈ 1.99 µg/mL)
- Kp [5]: 0.6
- IC50 [6]: 0.0631 µM
- IC50 (Insulin receptor; read-out: pIC50 (converted)): 0.398 µM
- IC50 [7]: 0.000794 to 0.00794 µM

Structure (SMILES): COc1ccccc1-c1cc2c(-c3ccc(C(N)=O)c(C4CCCC4)c3)ccnc2[nH]1
- IC50 [1]: 2.51 µM
- IC50 [2]: 2 µM
- solubility at 1 h [4]: 7 µM (≈ 2.88 µg/mL)
- IC50 [6]: 0.1 µM
- Kp [8]: 3.2
- IC50 (Insulin receptor; read-out: pIC50 (converted)): 0.794 µM
- Cmax [9]: 35 ng/mL
- IC50 [7]: 0.002 µM

Structure (SMILES): Cc1cc(OCCN2CCOCC2)ccc1-c1cc2c(-c3ccc(C#N)cc3)ccnc2[nH]1
- IC50 [1]: > 31.6 µM
- IC50 (Aurora kinase A): > 10 µM
- IC50 [2]: 20 µM
- solubility at 1 h [4]: 9 µM (≈ 3.95 µg/mL)
- IC50 [10]: > 10 µM
- IC50 [6]: 7.94 µM
- IC50 (Insulin receptor; read-out: IC50): > 10 µM
- IC50 (Insulin receptor; read-out: pIC50 (converted)): > 10 µM
- IC50 [7]: 0.1 to 0.251 µM

Structure (SMILES): COc1ccccc1Nc1ncc(F)c(-c2ccc(C(=O)O)c(C(C)C)c2)n1
- IC50 [11]: 6.31 µM
- IC50 [2]: 3.16 µM
- solubility at 1 h [4]: 97 µM (≈ 37 µg/mL)
- IC50 [6]: 0.398 µM
- IC50 [12]: 7.94 µM
- IC50 [7]: 0.001 to 0.00794 µM

Structure (SMILES): NC(=O)c1ccc(-c2ccnc(Nc3cccc(-c4ccccc4)c3)n2)cc1
- IC50 [11]: 0.1 µM
- IC50 [2]: 1 µM
- solubility at 1 h [4]: 3 µM (≈ 1.1 µg/mL)
- IC50 [6]: 0.631 µM
- IC50 [12]: 0.0316 µM
- IC50 [7]: 0.00794 to 0.0251 µM

Structure (SMILES): Cc1ccc(CN2CCOCC2)cc1-c1cc2c(-c3ccc(C#N)cc3)ccnc2[nH]1
- IC50 [1]: > 25.1 µM
- IC50 (Aurora kinase A): > 10 µM
- IC50 [2]: > 10 µM
- solubility at 1 h [4]: 2 µM (≈ 0.817 µg/mL)
- IC50 [10]: > 10 µM
- IC50 [6]: 2.51 µM
- IC50 (Insulin receptor; read-out: IC50): > 10 µM
- IC50 (Insulin receptor; read-out: pIC50 (converted)): > 10 µM
- IC50 [7]: 0.0794 to 0.398 µM

Structure (SMILES): COc1ccccc1Nc1nccc(-c2ccc(C(=O)O)c(C(C)C)c2)n1
- IC50 [11]: 1.58 µM
- IC50 [2]: 3.16 µM
- solubility at 1 h [4]: > 367 µM
- IC50 [6]: 1 µM
- IC50 [12]: 15.8 µM
- IC50 [7]: 0.002 µM

Structure (SMILES): Cc1cc(OCCN2CCOCC2)ccc1-c1cc2c(-c3ccc(C#N)c(C(C)C)c3)ccnc2[nH]1
- Activity (Rattus norvegicus [13]): Non-Toxic
- IC50 [1]: > 25.1 µM
- IC50 (Aurora kinase A): > 10 µM
- inhibition in vivo at 30 mg/kg (Rattus norvegicus [14]): 40%
- IC50 [2]: > 10 µM
- Cmax [3]: 964 ng/mL
- solubility at 1 h [4]: < 1 µM
- Kp [5]: 0.9
- IC50 [10]: > 10 µM
- IC50 [6]: 0.501 µM
- IC50 (Insulin receptor; read-out: IC50): > 10 µM
- IC50 (Insulin receptor; read-out: pIC50 (converted)): > 10 µM
- IC50 [7]: 0.00631 µM

Structure (SMILES): COc1ccccc1Nc1nccc(-c2ccc(C(=O)O)cc2)n1
- IC50 [11]: 3.98 µM
- IC50 [2]: 5.01 µM
- solubility at 1 h [4]: > 444 µM
- IC50 [6]: > 10 µM
- IC50 [12]: > 25.1 µM
- IC50 [7]: 0.2 to 1.58 µM

Structure (SMILES): COc1ccccc1Nc1ncc(Cl)c(-c2ccc(C(N)=O)c(C(C)C)c2)n1
- IC50 [11]: 6.31 µM
- IC50 [2]: > 10 µM
- solubility at 1 h [4]: 5 µM (≈ 1.98 µg/mL)
- IC50 [6]: > 10 µM
- IC50 [12]: 20 µM
- IC50 [7]: 0.158 to 1.58 µM

Structure (SMILES): Cc1ccc(CN2CCOCC2)cc1-c1cc2c(-c3ccc(C#N)c(C(C)C)c3)ccnc2[nH]1
- IC50 [1]: 2.51 µM
- IC50 (Aurora kinase A): > 10 µM
- IC50 [2]: 7.94 µM
- Cmax [3]: 127 ng/mL
- solubility at 1 h [4]: 1 µM (≈ 0.451 µg/mL)
- Kp [5]: 0.6
- IC50 [10]: > 10 µM
- IC50 [6]: 0.398 µM
- IC50 (Insulin receptor; read-out: IC50): > 10 µM
- IC50 (Insulin receptor; read-out: pIC50 (converted)): > 10 µM
- IC50 [7]: 0.0126 µM

Structure (SMILES): Cc1ccc(-c2ccccc2)cc1Nc1nccc(-c2ccc(C(N)=O)cc2)n1
- IC50 [11]: > 10 µM
- IC50 [2]: > 10 µM
- solubility at 1 h [4]: 4 µM (≈ 1.52 µg/mL)
- IC50 [6]: 3.98 µM
- IC50 [12]: > 25.1 µM
- IC50 [7]: 0.0316 to 0.501 µM

From ChEMBL document CHEMBL4118126, “An orally available, brain-penetrant CAMKK2 inhibitor reduces food intake in rodent model” (Bioorg Med Chem Lett, 2018)
